# Active and inactive are the calls of the source.
# Assays:
# P388 [1] = experiment: Antitumor activity against mouse P388 cells allografted in mouse assessed as disease cure at 300 mg/kg, ip on day 1, 5 and 9 measured up to 60 days; format: functional, organism-based; parameters: dose 300 mg/kg
# Summary of the method: (§1)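 BDF1 or CDF1 mice inoculated ip with ascitic P388 leukemia cells, dosed ip on days 1, 5 and 9. Deaths recorded for 60 days; "cures" taken as number of survivors/total at 60 days.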
# P388 [2] = experiment: Antitumor activity against mouse P388 cells allografted in mouse assessed as increase of median life span at 300 mg/kg, ip on day 1, 5 and 9 measured up to 60 days relative to control; format: functional; conditions: route intraperitoneal
# Summary of the method: (§2)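 BDF1 or CDF1 mice inoculated ip with ascitic P388 leukemia cells. Dosing ip on days 1, 5 and 9. Deaths recorded for 60 days; % increase in median life span over controls. "Cures" are survivors/total at 60 days.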
# B16 [3] = experiment: Antitumor activity against mouse B16 cells allografted in BDF1 mouse assessed as disease cure at 50 mg/kg, ip on day 1 to 9 measured up to 80 days; format: functional, organism-based; parameters: dose 50 mg/kg
# Summary of the method: (§3)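 BDF1 mice implanted ip with homogenate from 0.05 g of B16 tumor, then dosed ip on days 1-9. Deaths recorded for 80 days; "cures" scored as survivors/total at 80 days.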
# B16 [4] = experiment: Antitumor activity against mouse B16 cells allografted in BDF1 mouse assessed as increase of median life span at 50 mg/kg, ip on day 1 to 9 measured up to 80 days relative to control; format: functional; conditions: route intraperitoneal
# Summary of the method: (§4)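 BDF1 mice implanted ip with a homogenate from 0.05 g of B16 tumor. Test agent given ip on days 1-9. Deaths recorded for 80 days. Result is % increase in median life span over untreated controls. "Cures" are survivors/total at 80 days.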
# [5] = system: Lewis lung carcinoma cell line; experiment: Antitumor activity against mouse LLC cells subcutaneously implanted in mouse; format: functional, cell-based
# [6] = system: Lewis lung carcinoma cell line; experiment: Antitumor activity against mouse LLC cells intravenously implanted in mouse; format: functional, cell-based
# B16 [7] = experiment: Antitumor activity against mouse B16 cells allografted in BDF1 mouse assessed as increase of median life span at 6.2 mg/kg, ip on day 1 to 9 measured up to 80 days relative to control; format: functional; conditions: route intraperitoneal; summary of the method: as §4
# P388 [8] = experiment: Antitumor activity against mouse P388 cells allografted in mouse assessed as increase of median life span at 12.5 mg/kg, ip on day 1, 5 and 9 measured up to 60 days relative to control; format: functional; conditions: route intraperitoneal; summary of the method: as §2
# P388 [9] = experiment: Antitumor activity against mouse P388 cells allografted in mouse assessed as disease cure at 250 mg/kg, ip on day 1, 5 and 9 measured up to 60 days; format: functional, organism-based; parameters: dose 250 mg/kg; summary of the method: as §1
# P388 [10] = experiment: Antitumor activity against mouse P388 cells allografted in mouse assessed as increase of median life span at 250 mg/kg, ip on day 1, 5 and 9 measured up to 60 days relative to control; format: functional; conditions: route intraperitoneal; summary of the method: as §2
# P388 [11] = experiment: Antitumor activity against mouse P388 cells allografted in mouse assessed as increase of median life span at 200 mg/kg, ip on day 1, 5 and 9 measured up to 60 days relative to control; format: functional; conditions: route intraperitoneal; summary of the method: as §2
# B16 [12] = experiment: Antitumor activity against mouse B16 cells allografted in BDF1 mouse assessed as increase of median life span at 100 mg/kg, ip on day 1 to 9 measured up to 80 days relative to control; format: functional; conditions: route intraperitoneal; summary of the method: as §4
# B16 [13] = experiment: Antitumor activity against mouse B16 cells allografted in BDF1 mouse assessed as disease cure at 25 mg/kg, ip on day 1 to 9 measured up to 80 days; format: functional, organism-based; parameters: dose 25 mg/kg; summary of the method: as §3
# B16 [14] = experiment: Antitumor activity against mouse B16 cells allografted in BDF1 mouse assessed as increase of median life span at 25 mg/kg, ip on day 1 to 9 measured up to 80 days relative to control; format: functional; conditions: route intraperitoneal; summary of the method: as §4
# P388 [15] = experiment: Antitumor activity against mouse P388 cells allografted in mouse assessed as disease cure at 50 mg/kg, ip on day 1, 5 and 9 measured up to 60 days; format: functional, organism-based; parameters: dose 50 mg/kg; summary of the method: as §1
# P388 [16] = experiment: Antitumor activity against mouse P388 cells allografted in mouse assessed as increase of median life span at 50 mg/kg, ip on day 1, 5 and 9 measured up to 60 days relative to control; format: functional; conditions: route intraperitoneal; summary of the method: as §2
# L5178Y [17] = experiment: Ratio of adriamycin to compound for inhibition of RNA synthesis in mouse L5178Y cells; format: functional
# P388 [18] = experiment: Antitumor activity against mouse P388 cells allografted in ip dosed mouse assessed as minimum effective dose administered as single dose; format: functional; conditions: read-out: MED
# Summary of the method: (§5)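 Drug given ip to P388 tumor-bearing mice, either once as a single dose or once each 4 days for three injections. Minimum effective dose defined as the dose giving 40% increase in life span over control, read from regression lines of log dose-response data.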
# [19] = Therapeutic index, ratio of MTD for mouse P388 cells allografted ip dosed mouse to MED for mouse P388 cells allografted in ip dosed mouse administered as single dose; format: organism-based; conditions: in vivo, read-out: TI
# Summary of the method: (§6)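 Therapeutic index is MTD/MED for ip dosing, either single or once every 4 days ×3. MTD is the 10% lethal dose in normal mice over 21 days. MED is the dose giving a 40% life-span increase in P388-bearing mice. Both come from log dose-response regression lines.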
# [20] = Toxicity in […] assessed as maximum tolerated dose administered as once each 4 days for 3 total injection; format: organism-based, P388; conditions: mouse, in vivo, ip
# P388 [21] = experiment: Antitumor activity against mouse P388 cells allografted in ip dosed mouse assessed as dose providing 40% increase in life span administered as once each 4 days for 3 total injection; format: functional
# Summary of the method: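 P388 tumor-bearing mice dosed ip, either once as a single dose or once every 4 days for three injections. It was read from regression lines of log dose-response data.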
# [22] = Therapeutic index, ratio of MTD for mouse P388 cells allografted ip dosed mouse to MED for mouse P388 cells allografted in ip dosed mouse administered as once each 4 days for 3 total injection; format: organism-based; conditions: in vivo, read-out: TI; summary of the method: as §6
# B16 [23] = experiment: Antitumor activity against mouse B16 cells allografted in BDF1 mouse assessed as increase of median life span at 0.8 mg/kg, ip on day 1 to 9 measured up to 80 days relative to control; format: functional; conditions: route intraperitoneal; summary of the method: as §4
# P388 [24] = experiment: Antitumor activity against mouse P388 cells allografted in mouse assessed as increase of median life span at 1.6 mg/kg, ip on day 1, 5 and 9 measured up to 60 days relative to control; format: functional; conditions: route intraperitoneal; summary of the method: as §2
# P388 [25] = experiment: Antitumor activity against mouse P388 cells allografted in ip dosed mouse assessed as minimum effective dose administered as once each 4 days for 3 total injection; format: functional; conditions: 96 h, read-out: MED; summary of the method: as §5
# [26] = Toxicity in […] assessed as maximum tolerated dose administered as single dose; format: organism-based, P388; conditions: mouse, in vivo, ip
# L5178Y [27] = experiment: Ratio of adriamycin to compound for inhibition of DNA synthesis in mouse L5178Y cells; format: functional
# P388 [28] = experiment: Antitumor activity against mouse P388 cells allografted in mouse assessed as increase of median life span at 5 mg/kg, ip on day 1, 5 and 9 measured up to 60 days relative to control; format: functional; conditions: route intraperitoneal; summary of the method: as §2
# B16 [29] = experiment: Antitumor activity against mouse B16 cells allografted in BDF1 mouse assessed as increase of median life span at 200 mg/kg, ip on day […] measured up to 80 days relative to control; format: functional; conditions: route intraperitoneal
compound,measurement,setting,value
O=C1c2c(O)ccc(O)c2C(=O)c2c(NCCN3CCCCC3)ccc(NCCN3CCCCC3)c21,Activity,P388 [1],inactive
same,ILS at 300 mg/kg,P388 [2],40%
same,Activity,B16 [3],inactive
same,ILS at 50 mg/kg,B16 [4],0%
C[N+](C)(C)CCNc1ccc(NCC[N+](C)(C)C)c2c1C(=O)c1ccccc1C2=O,Activity,P388 [1],inactive
same,ILS at 300 mg/kg,P388 [2],0%
O=C1c2c(O)ccc(O)c2C(=O)c2c(NCCNCCO)ccc(NCCNCCO)c21,Activity,[5],inactive
same,Activity,[6],inactive
O=C1c2c(O)ccc(O)c2C(=O)c2c(NCCNCCCO)ccc(NCCNCCCO)c21,ILS at 6.2 mg/kg,B16 [7],357%
same,ILS at 12.5 mg/kg,P388 [8],191%
O=C1c2ccccc2C(=O)c2c(NCCc3ccccn3)ccc(NCCc3ccccn3)c21,Activity,P388 [9],inactive
same,ILS at 250 mg/kg,P388 [10],0%
O=C1c2c(O)ccc(O)c2C(=O)c2c(NCCNCCN3CCOCC3)ccc(NCCNCCN3CCOCC3)c21,ILS at 200 mg/kg,P388 [11],136%
same,ILS at 100 mg/kg,B16 [12],233%
CN(C)CCCNc1ccc(NCCCN(C)C)c2c1C(=O)c1c(O)ccc(O)c1C2=O,Activity,B16 [13],inactive
same,ILS at 25 mg/kg,B16 [14],25%
same,Activity,P388 [15],inactive
same,ILS at 50 mg/kg,P388 [16],29%
Cl.Cl.O=C1c2c(O)ccc(O)c2C(=O)c2c(NCCNCCO)ccc(NCCNCCO)c21 [MITOXANTRONE HYDROCHLORIDE],Ratio,L5178Y [17],7
same,minimal effective dose,P388 [18],0.15 mg/kg
same,selectivity ratio,[19],28
same,MTD at 96 h,[20],3.4 mg/kg
same,Activity,P388 [21],300 mg/kg
same,selectivity ratio at 96 h,[22],148
same,ILS at 0.8 mg/kg,B16 [23],> 272%
same,ILS at 1.6 mg/kg,P388 [24],> 500%
same,minimal effective dose,P388 [25],0.023 mg/kg
same,MTD,[26],4.2 mg/kg
same,Ratio,L5178Y [27],4
COc1cccc2c1C(=O)c1c(O)c3c(c(O)c1C2=O)C[C@@](O)(C(=O)CO)C[C@@H]3O[C@H]1C[C@H](N)[C@H](O)[C@H](C)O1 [DOXORUBICIN],minimal effective dose,P388 [18],0.35 mg/kg
same,MTD at 96 h,[20],2.7 mg/kg
same,ILS at 0.8 mg/kg,B16 [23],275%
same,minimal effective dose,P388 [25],0.14 mg/kg
same,MTD,[26],13.1 mg/kg
same,ILS at 5 mg/kg,P388 [28],159%
O=C1c2c(O)ccc(O)c2C(=O)c2c(NCCN(CCO)CCO)ccc(NCCN(CCO)CCO)c21,ILS at 200 mg/kg,P388 [11],306%
same,ILS at 200 mg/kg,B16 [29],212%
